For assay [1], the system named is Mus musculus. The assay is described as follows: Antiinflammatory activity against trinitrobenzenesulfonic acid-induced colitis in human PXR expressing transgenic C57/BL6 mouse assessed as decrease in weight loss at 10 mg/kg, ip qd administered 3 days before TNBS challenge measured after 7 days. In kind it is functional, organism-based. Further details: dose 10 mg/kg. Conditions: C57Bl/6. An outline of the steps: (§1)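 Male hPXR mice (human PXR on mouse PXR-null background). Fasted 16 h and lightly anaesthetised with ketamine/xylazine, then given TNBS 0.5 mg/mouse in 50% ethanol intrarectally in 150 μL. Drug was dissolved in DMSO, diluted in 1% methylcellulose and given i.p. once daily for 3 days before TNBS. Vehicle controls received methylcellulose. Mice were sacrificed 4 days after TNBS; n = 6–7 per group.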

Assay [2] has as its system Mus musculus. The assay can be described thus: Antiinflammatory activity against trinitrobenzenesulfonic acid-induced colitis in human PXR expressing transgenic C57/BL6 mouse assessed as decrease in INF-gamma protein level in colon at 10 mg/kg, ip qd after 5 days. It counts as functional, organism-based. The arrangement: dose 10 mg/kg. Conditions: C57Bl/6.
The test system of assay [3] is Mus musculus. The assay can be described thus: Antiinflammatory activity against trinitrobenzenesulfonic acid-induced colitis in human PXR expressing transgenic C57/BL6 mouse assessed as decrease in MIP-1alpha protein level in colon at 10 mg/kg, ip qd after 5 days. Conditions: C57Bl/6. The arrangement: dose 10 mg/kg. In kind it is functional, organism-based.
Assay [4] deals with Mus musculus. The assay can be described thus: Antiinflammatory activity against trinitrobenzenesulfonic acid-induced colitis in human PXR expressing transgenic C57/BL6 mouse assessed as increase in IL-10 protein level in colon at 10 mg/kg, ip qd after 5 days by ELISA. In kind it is functional, organism-based. The arrangement: dose 10 mg/kg. Conditions: C57Bl/6. The method in brief:
as §1
For orientation: In an ELISA, binding on a coated surface is turned into a signal by an enzyme label.

For assay [5], the system named is THP-1. The assay can be described thus: Inhibition of NF-kappaB p65 DNA binding activity in LPS-stimulated human THP1 cells at 10 uM after 3 hrs by electrophoretic mobility shift assay. It counts as cell-based. The method in brief: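 THP-1 cells were pretreated with compound (10 μM) or vehicle for 3 h, then LPS 1 μg/mL was added for 20 h. Nuclear extracts were incubated with biotinylated NF-κB probe for 20 min at room temperature, run on a 6% native gel and detected by chemiluminescence. Specificity was checked by cold-probe competition and p65 antibody supershift. Three independent experiments.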

The subject of assay [6] is Mus musculus. The assay can be described thus: Antiinflammatory activity against trinitrobenzenesulfonic acid-induced colitis in human PXR expressing transgenic C57/BL6 mouse assessed as decrease in occurrence of diarrhea at 10 mg/kg, ip administered on day 1 after TNBS challenge measured after 5 days. In kind it is functional, organism-based. Conditions: C57Bl/6. The arrangement: dose 10 mg/kg. The method in brief:
(§2)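 Therapeutic protocol in male hPXR mice. Colitis was induced with intrarectal TNBS 0.5 mg/mouse in 50% ethanol after a 16 h fast and light ketamine/xylazine anaesthesia. Drug at 10 mg/kg was given once daily from day 1 after TNBS. Mice were sacrificed 5 days after TNBS; n = 4–6 per group.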

The test system of assay [7] is Mus musculus. The assay is described as follows: Antiinflammatory activity against trinitrobenzenesulfonic acid-induced colitis in human PXR expressing transgenic C57/BL6 mouse assessed as decrease in weight loss at 10 mg/kg, ip administered on day 1 after TNBS challenge measured after 5 days. It counts as functional, organism-based. The arrangement: dose 10 mg/kg. Conditions: C57Bl/6. An outline of the steps:
as §2

Assay [8] deals with Mus musculus. The assay can be described thus: Antiinflammatory activity against trinitrobenzenesulfonic acid-induced colitis in human PXR expressing transgenic C57/BL6 mouse assessed as decrease in thickening of colon wall at 10 mg/kg, ip administered on day 1 after TNBS challenge measured after 5 days by microscopically. In kind it is functional, organism-based. The arrangement: dose 10 mg/kg. Conditions: C57Bl/6. The method in brief: as §2

The target of assay [9] is T1, Nuclear receptor subfamily 1 group I member 2 (Homo sapiens, UniProt O75469).
T1 sequence (O75469 whole entry): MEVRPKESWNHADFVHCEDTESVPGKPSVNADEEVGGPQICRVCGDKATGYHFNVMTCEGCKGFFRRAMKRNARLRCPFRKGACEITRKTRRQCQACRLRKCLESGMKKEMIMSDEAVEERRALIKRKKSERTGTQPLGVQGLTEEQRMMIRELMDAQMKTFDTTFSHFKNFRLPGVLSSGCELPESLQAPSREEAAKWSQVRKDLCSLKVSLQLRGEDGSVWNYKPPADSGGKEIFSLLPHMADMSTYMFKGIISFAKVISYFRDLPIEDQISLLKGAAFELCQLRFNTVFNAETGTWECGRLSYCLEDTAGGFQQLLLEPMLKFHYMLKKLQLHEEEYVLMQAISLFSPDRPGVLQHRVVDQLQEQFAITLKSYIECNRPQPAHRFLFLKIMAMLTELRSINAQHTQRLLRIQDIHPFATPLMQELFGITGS
The assay can be described thus: Transactivation of human PXR expressed in HepG2 cells after 18 hrs by luciferase reporter gene assay. It counts as cell-based. An outline of the steps: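 HepG2 cells were transiently transfected with pSG5-PXR, pSG5-RXR, pCMV-βgal and a CYP3A4-promoter luciferase reporter. 48 h after transfection, cells were stimulated for 18 h at 0.1, 1 and 10 μM. Luciferase was normalised to β-galactosidase; n = 4. Relative EC50 from n = 3.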
On the technique in general: In a reporter assay the amount or activity of a reporter protein is the signal.

For assay [10], the system named is Mus musculus. The assay is described as follows: Antiinflammatory activity against trinitrobenzenesulfonic acid-induced colitis in human PXR expressing transgenic C57/BL6 mouse assessed as increase in TGF-beta1 protein level in colon at 10 mg/kg, ip qd after 5 days. Conditions: C57Bl/6.
The subject of assay [11] is Mus musculus. The assay is described as follows: Antiinflammatory activity against trinitrobenzenesulfonic acid-induced colitis in human PXR expressing transgenic C57/BL6 mouse assessed as increase in IL-10 protein level in colon at 10 mg/kg, po qd after 5 days by ELISA. Conditions: C57Bl/6. It counts as functional, organism-based. Further details: dose 10 mg/kg. The method in brief: (§3)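 TNFα and IL-10 were measured by ELISA in colon homogenates (T-PER lysis, 10,000g for 15 min at 4 °C) from TNBS-colitic hPXR mice. Mice were dosed orally at 10 mg/kg once daily in DMSO/1% methylcellulose, starting 3 days before intrarectal TNBS (0.5 mg/mouse). Values were normalized to protein; mean ± SE, 6–7 mice/group.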

Assay [12] deals with Mus musculus. The assay is described as follows: Antiinflammatory activity against trinitrobenzenesulfonic acid-induced colitis in human PXR expressing transgenic C57/BL6 mouse assessed as induction of CYP3A11 mRNA expression in colon at 10 mg/kg, po qd after 5 days by quantitative RT-PCR. In kind it is functional, organism-based. Further details: dose 10 mg/kg. Conditions: C57Bl/6. The method in brief:
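Cyp3A11 mRNA in colon of TNBS-colitic hPXR mice was measured by SYBR Green qPCR (50 ng template, 0.2 μM primers). Cycling was 95 °C for 2 min, then 40 cycles of 95/55/72 °C, with each reaction run in triplicate. Expression was calculated by ΔΔCT against GAPDH relative to untreated control. Mean ± SE, 5 mice/group.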

Assay [13] concerns Mus musculus. The assay is described as follows: Antiinflammatory activity against trinitrobenzenesulfonic acid-induced colitis in human PXR expressing transgenic C57/BL6 mouse assessed as decrease in cellular infiltrate in colon at 10 mg/kg, po qd administered 3 days before TNBS challenge measured after 7 days. It counts as functional, organism-based. Further details: dose 10 mg/kg. Conditions: C57Bl/6. The method in brief:
(§4)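 TNBS colitis in male hPXR mice (human PXR on mouse PXR-null background). After a 16 h fast and light ketamine/xylazine i.p. anesthesia, mice received TNBS 0.5 mg/mouse in 50% ethanol intrarectally by catheter. Dosing was 10 mg/kg orally once daily, dissolved in DMSO and diluted in 1% methylcellulose, starting 3 days before TNBS. Colons were taken 4 days after TNBS and stained with H&E. n = 6–7.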

The test system of assay [14] is Mus musculus. The assay is described as follows: Antiinflammatory activity against trinitrobenzenesulfonic acid-induced colitis in human PXR expressing transgenic C57/BL6 mouse assessed as decrease in appearance of submucosal edema in colon at 10 mg/kg, po qd administered 3 days before TNBS challenge measured after 7 days by haematoxylin/eosin staining. In kind it is functional, organism-based. Further details: dose 10 mg/kg. Conditions: C57Bl/6. An outline of the steps: as §4

The test system of assay [15] is Mus musculus. The assay can be described thus: Antiinflammatory activity against trinitrobenzenesulfonic acid-induced colitis in human PXR expressing transgenic C57/BL6 mouse assessed as decrease in TNF-alpha protein level in colon at 10 mg/kg, po qd after 5 days by ELISA. It counts as functional, organism-based. The arrangement: dose 10 mg/kg. Conditions: C57Bl/6. The method in brief:
as §3

Each structure is given as a SMILES string. The source made the active and inactive calls. The rule behind the calls is not given here.

As usually defined, the EC50 is the concentration at which the effect is half-maximal. A high value points to weaker potency.

`C[C@H](CCCOS(=O)(=O)O)[C@H]1CC[C@H]2[C@@H]3CC[C@H]4C[C@H](OS(=O)(=O)O)[C@@H](OS(=O)(=O)O)C[C@]4(C)[C@H]3CC[C@]12C` [SOLOMONSTEROL A]: the result in [1], in assay [2], in [3], in [4], in [5] and in assay [6] was Active. Besides, the result in [7], in assay [8] and in assay [10] was Active. This compound also had an EC50 in [9] of 5.2 µM.
As to `CO[C@H]1/C=C/O[C@@]2(C)Oc3c(C)c(O)c4c(O)c(c5c(nc6cc(C)ccn65)c4c3C2=O)NC(=O)/C(C)=C\C=C\[C@H](C)[C@H](O)[C@@H](C)[C@@H](O)[C@@H](C)[C@H](OC(C)=O)[C@@H]1C` [RIFAXIMIN], the outcome in [11], in assay [12], in [5], in [13], in [14] and in assay [15] was Active. The compound further returned an EC50 in [9] of 2.2 µM.
